This note sets out measurements from ChEMBL document CHEMBL1914450, “1,7-Naphthyridine 1-oxides as novel potent and selective inhibitors of p38 mitogen activated protein kinase” (J Med Chem, 2011).

Data set [1] is described as follows: Metabolic stability in rat liver microsomes assessed as metabolic rate at 5 uM after 30 mins by UPLC-MS/MS analysis. In kind it is ADME, Microsome. The following applies: read-out: Activity. The method, boiled down: (§1)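 Test compound at 5 μM incubated 30 min at 37 °C with liver microsomes (1 mg/mL protein), with and without NADPH. Parent compound quantified by UPLC-MS/MS. Metabolic rate taken from parent peak area with NADPH versus without.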

A short description of data set [2]: Tmax in Wistar rat at 10 mg/kg, po by UPLC-MS/MS analysis. In kind it is ADME, organism-based. Details: dose 10 mg/kg, route oral. To be noted: in vivo. In short, it runs like this: (§2)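 Wistar rats dosed 1 mg/kg iv or 10 mg/kg po. Blood drawn from the retro-orbital plexus at set time points. Plasma separated by centrifugation (3000 rpm, 10 min, 4 °C) and stored at −20 °C until analysis. Values are mean of n = 2.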

In data set [3] the test system is Rattus norvegicus. As to the kind of experiment: (§3) Bioavailability in Wistar rat at 10 mg/kg, po and at 1 mg/kg, iv measured up to 6 hrs. In kind it is ADME, organism-based. To be noted: in vivo, 6 h. In short, it runs like this: (§4)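 Male Wistar rats received 1 mg/kg iv or 10 mg/kg po. Blood was drawn from the retro-orbital plexus at set time points and centrifuged (3000 rpm, 10 min, 4 °C). Plasma was stored at −20 °C and prepared by protein precipitation for analysis. Oral exposure was measured over 0–6 h. Values are mean ± SD, n = 2.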

The nature of data set [4]: Metabolic stability in human liver microsomes assessed as metabolic rate at 5 uM after 30 mins by UPLC-MS/MS analysis. In kind it is ADME, Microsome. The following applies: read-out: Activity. In short, it runs like this:
as §1
For orientation: Liver microsomes are a subcellular fraction often used to study metabolism.

Data set [5] is described as follows: Volume of distribution at steady state in Wistar rat at 1 mg/kg, iv by UPLC-MS/MS analysis. In kind it is ADME, organism-based. Details: dose 1 mg/kg, route intravenous. To be noted: in vivo, read-out: Vdss. The method, boiled down:
as §2

Data set [6] in a line: Solubility of the compound at pH 1.0. In kind it is physicochemical. To be noted: buffer.
Data set [7] is described as follows: Solubility of the compound at pH 7.4. In kind it is physicochemical. To be noted: buffer.
The nature of data set [8]: Half life in Wistar rat at 1 mg/kg, iv by UPLC-MS/MS analysis. In kind it is ADME, organism-based. Details: dose 1 mg/kg, route intravenous. To be noted: in vivo. In short, it runs like this:
as §4

The test system of data set [9] is Rattus norvegicus. As to the kind of experiment: (§5) AUC (0 to 6 hrs) in Wistar rat at 10 mg/kg, po by UPLC-MS/MS analysis. The following applies: in vivo, 6 h. Details: time < 6 hr, dose 10 mg/kg, route oral. In kind it is ADME, organism-based, Plasma. In short, it runs like this: as §4
Data set [10] is described as follows: Cmax in Wistar rat at 10 mg/kg, po by UPLC-MS/MS analysis. In kind it is ADME, organism-based. Details: dose 10 mg/kg, route oral. To be noted: in vivo. The method, boiled down:
as §4

The nature of data set [11]: as §3. In kind it is ADME, organism-based. The following applies: Wistar, in vivo. The method, boiled down: as §4
Data set [12] is described as follows: as §5. In kind it is ADME, organism-based, Plasma. Details: time < 6 hr, dose 10 mg/kg, route oral. To be noted: Wistar, plasma. In short, it runs like this: as §4
Data set [13] in a line: Clearance in Wistar rat at 1 mg/kg, iv by UPLC-MS/MS analysis. In kind it is ADME, organism-based. Details: dose 1 mg/kg, route intravenous. To be noted: in vivo. The method, boiled down:
as §4

≈ marks a conversion by molar mass, not a printed value.

Regarding `Cc1ccccc1-c1c2nccc(-c3ccc(F)cc3F)c2cc[n+]1[O-]`, the metabolised at 0.5 h, 5 µM was 9% in data set [1] and below 5% in [4]. The Tmax in [2] turned out to be 3.5 h. In the data set on Rattus norvegicus [3], this compound gave an F of 38%. Also, the Vd in data set [5] was found to be 1.7 L/kg. For the same compound, the solubility came to 41 µg/mL (≈ 118 µM) in [6] and 27 µg/mL (≈ 77.5 µM) in data set [7]. Moreover, the half-life in data set [8] is 7.4 h. The compound also registered an AUC in the data set on Rattus norvegicus [9] of 29.5 µM·h. Moreover, the Cmax in [10] is 5300 nM.
Take `[O-][n+]1ccc2c(-c3ccc(F)cc3F)cc(C3CCNCC3)nc2c1-c1c(Cl)cccc1Cl`: the time to peak (Tmax) in data set [2] came out at 0.3 h. Further, the bioavailability in data set [11] came out at 16%. In addition, the Vd in data set [5] came to 13.7 L/kg. The same compound showed a half-life in data set [8] of 2.3 h. The compound also gave an AUC(0-t) at 6 h in data set [12] of 0.48 µM·h. In data set [13], this compound had a clearance of 102 mL/min/kg. The same compound registered a Cmax in data set [10] of 200 nM.
For the compound `[O-][n+]1ccc2c(-c3ccc(F)cc3F)cc(NC3CCNCC3)nc2c1-c1c(F)cccc1F`, the Tmax in data set [2] is 0.3 h. The bioavailability in data set [11] was below 10%. For the same compound, in [5], the Vd was 10.3 L/kg. This compound showed a half-life in data set [8] of 4.6 h. This compound yielded an AUC(0-t) at 6 h in [12] of 0.05 µM·h. This compound also came in with a clearance in data set [13] of 59 mL/min/kg. Also, in [10], the peak level (Cmax) was 90 nM.

One may read the Tmax as the time at which the peak concentration occurs. Usually solubility stands for the dissolved amount per volume that the medium holds. A low value points to little dissolved substance. As a reminder, the half-life is the time in which the quantity being followed falls by half. Read a low half-life as fast loss. What is called AUC is concentration integrated over time. For orientation: Cmax means the highest concentration seen after dosing. In general, bioavailability refers to dose-corrected exposure relative to a reference, in per cent. For orientation: AUC(0-t) means the area under the concentration-time curve up to a stated or last time point. A lower AUC(0-t) goes with low exposure. The clearance is the volume of plasma or blood freed of the substance per unit of time. Lower therefore signals inefficient removal.
